Measured values published in ChEMBL document CHEMBL1127856, “Synthesis and structure-activity studies on acidic amino acids and related diacids as NMDA receptor ligands” (J Med Chem, 1994).

What was measured:
[1] = target: T1, Glutamate receptor ionotropic, AMPA (Rattus norvegicus, UniProt P19490+P19491+P19492+P19493); assay: Tested in vitro for the concentration required to inhibit [3H]AMPA radioligand at EAA receptor sites in rat cortical membranes; type: cell membranes
Method in brief: (§1)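 Radioligand displacement ([3H]AMPA or [3H]CPP) in rat cortical membranes prepared by the Ransom and Stec method.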

Glutamate NMDA receptor [2] = assay: Stimulation of [3H]-MK-801 binding to EAA receptor sites in rat cortical membranes
Glutamate NMDA receptor [3] = assay: Tested in vitro for the concentration required to inhibit [3H]CPP radioligand at EAA receptor sites in rat cortical membranes; type: cell membranes; method in brief: as §1
Rattus norvegicus [4] = organism: Rattus norvegicus; assay: Effective concentration in vitro as electropharmacological activity in the rat cortical wedge preparation; type: functional
Method in brief: (§2)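 Rat brain wedges (500 μm) containing cerebral cortex and corpus callosum, separated by a grease gap. The cortex side is perfused with Mg2+-free oxygenated Krebs buffer containing the compounds, and the callosum side with Mg2+- and Ca2+-free Krebs. DC potentials are recorded via Ag/AgCl electrodes. Agonists for antagonism: NMDA 10 μM, AMPA 5 μM, kainic acid 10 μM. Dose–response curves come from single experiments, each repeated at least twice.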

[5] = target: T1, Glutamate receptor ionotropic, AMPA; assay: Tested in vitro for the concentration required to inhibit [3H]AMPA radioligand at AMPA receptor sites in rat cortical membranes; type: cell membranes
[6] = target: Glutamate receptor ionotropic, NMDA 2C (Rattus norvegicus) (UniProt Q00961); assay: pKa was determined; type: functional
Chain of Glutamate receptor ionotropic, NMDA 2C (Rattus norvegicus) (Q00961 20-1237 limits assumed): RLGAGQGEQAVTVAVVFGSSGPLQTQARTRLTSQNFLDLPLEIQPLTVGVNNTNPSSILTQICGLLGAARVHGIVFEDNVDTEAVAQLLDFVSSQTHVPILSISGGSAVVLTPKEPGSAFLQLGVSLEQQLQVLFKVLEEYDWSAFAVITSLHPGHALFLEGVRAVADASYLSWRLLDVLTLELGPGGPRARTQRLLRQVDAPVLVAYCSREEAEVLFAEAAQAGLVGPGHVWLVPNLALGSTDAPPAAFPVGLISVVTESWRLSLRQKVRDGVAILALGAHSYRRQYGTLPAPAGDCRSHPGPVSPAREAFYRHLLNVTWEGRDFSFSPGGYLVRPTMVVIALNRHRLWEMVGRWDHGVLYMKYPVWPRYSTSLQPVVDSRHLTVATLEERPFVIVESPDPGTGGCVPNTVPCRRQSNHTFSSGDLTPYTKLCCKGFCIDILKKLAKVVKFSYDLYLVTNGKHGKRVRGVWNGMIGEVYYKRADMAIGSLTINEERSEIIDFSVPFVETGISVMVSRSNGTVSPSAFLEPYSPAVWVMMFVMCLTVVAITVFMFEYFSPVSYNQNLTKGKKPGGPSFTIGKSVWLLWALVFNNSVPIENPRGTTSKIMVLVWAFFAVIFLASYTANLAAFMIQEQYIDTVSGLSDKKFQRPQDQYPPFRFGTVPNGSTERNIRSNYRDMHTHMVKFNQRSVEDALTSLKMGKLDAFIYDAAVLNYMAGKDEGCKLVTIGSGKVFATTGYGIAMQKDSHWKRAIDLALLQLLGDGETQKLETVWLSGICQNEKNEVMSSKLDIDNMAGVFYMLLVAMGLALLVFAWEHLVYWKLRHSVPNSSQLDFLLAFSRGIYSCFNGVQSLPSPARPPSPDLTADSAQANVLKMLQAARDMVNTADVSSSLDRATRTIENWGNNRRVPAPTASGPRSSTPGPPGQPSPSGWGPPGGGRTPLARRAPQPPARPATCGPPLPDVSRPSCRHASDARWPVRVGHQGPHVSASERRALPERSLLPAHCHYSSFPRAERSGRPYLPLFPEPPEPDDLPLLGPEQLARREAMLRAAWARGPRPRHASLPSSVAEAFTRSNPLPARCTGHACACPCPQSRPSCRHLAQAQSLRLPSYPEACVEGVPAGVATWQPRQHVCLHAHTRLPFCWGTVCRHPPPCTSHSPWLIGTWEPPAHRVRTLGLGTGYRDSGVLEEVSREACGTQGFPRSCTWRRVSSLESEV

[7] = target: Glutamate NMDA receptor (Rattus norvegicus) (UniProt P35439+Q00959+Q00960+Q00961+Q62645+Q8VHN2+Q9R1M7); assay: Inhibition of [3H]CPP radioligand at EAA receptor sites in rat cortical membranes at 100 uM concentration; type: cell membranes; details: Membrane; method in brief: as §1
[8] = target: Glutamate receptor ionotropic, AMPA (Rattus norvegicus) (UniProt P19491+P19492+P19493+P19490); assay: Inhibition of [3H]AMPA radioligand at EAA receptor sites in rat cortical membranes at 100 uM concentration; type: cell membranes; details: Membrane; method in brief: as §1
Rattus norvegicus [9] = organism: Rattus norvegicus; assay: Effective concentration in vitro as electropharmacological activity in the rat cortical wedge preparation; antagonist; type: functional; method in brief: as §2

IC50 [1] [µM]	EC50 (Glutamate NMDA receptor [2]) [µM]	IC50 (Glutamate NMDA receptor [3]) [µM]	EC50 (Rattus norvegicus [4]) [µM]	IC50 [5] [µM]	pKa [6]	inhibition [7] [%]	inhibition [8] [%]	EC50 (Rattus norvegicus [9])	SMILES
0.4	> 100	> 100	110	–	–	–	–	–	NC(Cc1c(O)noc1CO)C(=O)O (configuration not stated)
–	> 100	–	13	0.03	–	–	–	–	NC(Cc1c(O)noc1CBr)C(=O)O (configuration not stated)
> 100	5	–	8	–	–	–	–	–	NC(C(=O)O)c1c(O)noc1CO (configuration not stated)
> 100	> 100	> 100	> 5000	–	–	–	–	–	COC(C(=O)O)c1c(O)noc1C (configuration not stated)
> 100	> 100	> 100	2500	–	–	–	–	–	NC1(C(=O)O)CCCCc2onc(O)c21 (configuration not stated)
> 100	50	18.3	70	–	–	–	–	–	CNC(C(=O)O)c1c(C)o[nH]c1=O (configuration not stated)
> 100	–	> 100	1500	–	< 2	–	–	–	O=C(O)c1cccnc1C(=O)O [QUINOLINIC ACID]
> 100	0.45	–	4.3	–	–	–	–	–	Cc1o[nH]c(=O)c1C(N)C(=O)O (configuration not stated)
> 100	> 100	> 100	> 5000	–	–	–	–	–	CSC(C(=O)O)c1c(O)noc1C (configuration not stated)
> 100	> 100	> 100	–	–	–	25	8	Antagonist	CC(C)(C)c1onc(O)c1C(N)C(=O)O (configuration not stated)

SMILES	IC50 [1] [µM]	EC50 (Glutamate NMDA receptor [2]) [µM]	IC50 (Glutamate NMDA receptor [3]) [µM]	EC50 (Rattus norvegicus [4]) [µM]	IC50 [5] [µM]	pKa [6]	inhibition [7] [%]	inhibition [8] [%]	EC50 (Rattus norvegicus [9])
CC(C)(C)c1onc(O)c1CC(N)C(=O)O (configuration not stated)	–	> 100	> 100	48	–	–	–	–	–
